Data from ChEMBL document CHEMBL2146441, “2,6-Disubstituted imidazo[2,1-b][1,3,4]thiadiazoles: search for anticancer agents” (2012).

What was measured:
Format in all cases: functional
OVCAR-4 = assay: Cytotoxicity against human OVCAR4 cells assessed as cell growth at 10^-5 M after 48 hrs by SRB assay; settings: OVCAR-4, 48 h, read-out: Activity
CAKI-1 = assay: Cytotoxicity against human Caki1 cells assessed as cell growth at 10^-5 M after 48 hrs by SRB assay; settings: CAKI-1, 48 h, read-out: Activity
In short: (§1)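 NCI-60 screen: lines kept in RPMI 1640 with 5% FBS, seeded at 5000–40,000 cells/well by doubling time, preincubated 24 h at 37 °C in 5% CO2. Time-zero plates TCA-fixed at drug addition. DMSO stocks diluted in medium, 48 h exposure. Fixation in cold TCA (final 10% adherent, 16% suspension), 0.4% SRB stain, solubilised in 10 mM Tris base, A515. Percent growth computed against control and time-zero.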

SNB-75 = assay: Growth inhibition of human SNB75 cells after 48 hrs by SRB assay; settings: SNB-75, 48 h
In short: (§2)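 Adherent NCI-60 lines grown in RPMI 1640 with 5% FBS, seeded at 5000–40,000 cells/well, and preincubated 24 h at 37 °C, 5% CO2. Compound, stocked in DMSO, given either once at 10^-5 M or at five 10-fold dilutions for 48 h. Cells fixed with cold TCA (final 10%), stained with 0.4% SRB, and read at 515 nm. GI50 taken as 50% reduction in net protein increase versus time-zero and control plates.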

M14 = assay: Growth inhibition of human M14 cells after 48 hrs by SRB assay; settings: M14, 48 h; in short: as §2
RXF 393 [1] = assay: Growth inhibition of human RXF393 cells after 48 hrs by SRB assay; settings: RXF 393, 48 h; in short: as §2
UO-31 [2] = assay: Growth inhibition of human UO31 cells after 48 hrs by SRB assay; settings: UO-31, 48 h; in short: as §2
MCF7 = assay: Growth inhibition of human MCF7 cells after 48 hrs by SRB assay; settings: MCF7, 48 h; in short: as §2
MOLT-4 = assay: Cytotoxicity against human MOLT4 cells assessed as cell growth at 10^-7 M after 48 hrs by SRB assay; settings: MOLT-4, 48 h, read-out: Activity
SR = assay: Cytotoxicity against human SR cells assessed as cell growth at 10^-7 M after 48 hrs by SRB assay; settings: read-out: Activity
HOP-62 [3] = assay: Cytotoxicity against human HOP62 cells assessed as cell growth at 10^-7 M after 48 hrs by SRB assay; settings: HOP-62, 48 h, read-out: Activity
In short: (§3)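 NCI-60 five-dose screen. Cells were grown in RPMI 1640 with 5% FBS and seeded at 5000–40,000 cells/well according to doubling time. They were pre-incubated 24 h at 37 °C in 5% CO₂, and time-zero (Tz) plates were TCA-fixed at drug addition. Five 10-fold dilutions of DMSO stock were applied for 48 h. Read-out was SRB staining, 515 nm absorbance, with percent growth calculated versus Tz and untreated control.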

NCI-H322M = assay: Cytotoxicity against human NCI-H322M cells assessed as cell growth at 10^-4 M after 48 hrs by SRB assay; settings: read-out: Activity
KM12 = assay: Cytotoxicity against human KM12 cells assessed as cell growth at 10^-4 M after 48 hrs by SRB assay; settings: KM12, 48 h, read-out: Activity
U-251 [4] = assay: Cytotoxicity against human U251 cells assessed as cell growth at 10^-4 M after 48 hrs by SRB assay; settings: U-251, 48 h, read-out: Activity
786-0 = assay: Cytotoxicity against human 786-0 cells assessed as cell growth at 10^-7 M after 48 hrs by SRB assay; settings: 786-0, 48 h, read-out: Activity; in short: as §1
[5] = Cytotoxicity against human Hs 578T cells assessed as cell growth at 10^-7 M after 48 hrs by SRB assay; settings: read-out: Activity; in short: as §3
MDA-MB-468 = assay: Cytotoxicity against human MDA-MB-468 cells assessed as cell growth at 10^-7 M after 48 hrs by SRB assay; settings: MDA-MB-468, 48 h, read-out: Activity
NCI-H522 = assay: Cytotoxicity against human NCI-H522 cells assessed as cell growth at 10^-8 M after 48 hrs by SRB assay; settings: NCI-H522, 48 h, read-out: Activity
HT-29 = assay: Cytotoxicity against human HT-29 cells assessed as cell growth at 10^-8 M after 48 hrs by SRB assay; settings: HT-29, 48 h, read-out: Activity; in short: as §3
U-251 [6] = assay: Cytotoxicity against human U251 cells assessed as cell growth at 10^-8 M after 48 hrs by SRB assay; settings: U-251, 48 h, read-out: Activity
IGROV-1 = assay: Cytotoxicity against human IGROV1 cells assessed as cell growth at 10^-8 M after 48 hrs by SRB assay; settings: IGROV-1, 48 h, read-out: Activity
A498 = assay: Cytotoxicity against human A498 cells assessed as cell growth at 10^-8 M after 48 hrs by SRB assay; settings: A498, 48 h, read-out: Activity; in short: as §1
MDA-MB-231 = assay: Cytotoxicity against human MDA-MB-231 cells assessed as cell growth at 10^-8 M after 48 hrs by SRB assay; settings: MDA-MB-231, 48 h, read-out: Activity
T47D = assay: Cytotoxicity against human T47D cells assessed as cell growth at 10^-8 M after 48 hrs by SRB assay; settings: read-out: Activity
SF-268 = assay: Cytotoxicity against human SF268 cells assessed as cell growth at 10^-6 M after 48 hrs by SRB assay; settings: SF-268, 48 h, read-out: Activity
Malme-3M = assay: Cytotoxicity against human MALME-3M cells assessed as cell growth at 10^-6 M after 48 hrs by SRB assay; settings: read-out: Activity
SK-MEL-2 = assay: Cytotoxicity against human SK-MEL-2 cells assessed as cell growth at 10^-6 M after 48 hrs by SRB assay; settings: SK-MEL-2, 48 h, read-out: Activity
SK-MEL-28 = assay: Cytotoxicity against human SK-MEL-28 cells assessed as cell growth at 10^-6 M after 48 hrs by SRB assay; settings: SK-MEL-28, 48 h, read-out: Activity
RXF 393 [7] = assay: Cytotoxicity against human RXF393 cells assessed as cell growth at 10^-6 M after 48 hrs by SRB assay; settings: RXF 393, 48 h, read-out: Activity
UO-31 [8] = assay: Cytotoxicity against human UO31 cells assessed as cell growth at 10^-6 M after 48 hrs by SRB assay; settings: UO-31, 48 h, read-out: Activity
HOP-62 [9] = assay: Growth inhibition of human HOP62 cells after 48 hrs by SRB assay; settings: HOP-62, 48 h; in short: as §2

Structure (SMILES): COc1ccc(-c2nn3cc(-c4ccc(O)cc4O)nc3s2)cc1
- growth at 10 µM (OVCAR-4): -60%
- growth at 10 µM (CAKI-1): 8%
- GI50 (SNB-75): 0.331 µM
- TGI (SNB-75): 2.17 µM
- GI50 (M14): 3.68 µM
- LC50 (concentration killing 50% of cells) (M14): > 100 µM
- TGI (M14): 18.1 µM
- GI50 (RXF 393 [1]): 1.09 µM
- LC50 (RXF 393 [1]): 5.74 µM
- TGI (RXF 393 [1]): 2.5 µM
- GI50 (UO-31 [2]): 1.44 µM
- LC50 (UO-31 [2]): > 100 µM
- TGI (UO-31 [2]): 3.97 µM
- GI50 (MCF7): 1.98 µM
- LC50 (50% cell kill) (MCF7): > 100 µM
- TGI (MCF7): 21.6 µM
- growth at 0.1 µM (MOLT-4): 89%
- growth at 0.1 µM (SR): 85%
- growth at 0.1 µM (HOP-62 [3]): 91%
- growth at 100 µM (NCI-H322M): 11%
- growth at 100 µM (KM12): 2%
- growth at 100 µM (U-251 [4]): -46%
- growth at 0.1 µM (786-0): 99%
- growth at 0.1 µM [5]: 93%
- growth at 0.1 µM (MDA-MB-468): 78%
- growth at 0.01 µM (NCI-H522): 89%
- growth at 0.01 µM (HT-29): 98%
- growth at 0.01 µM (U-251 [6]): 97%
- growth at 0.01 µM (IGROV-1): 96%
- growth at 0.01 µM (A498): 82%
- growth at 0.01 µM (MDA-MB-231): 99%
- growth at 0.01 µM (T47D): 104%
- growth at 1 µM (SF-268): 73%
- growth at 1 µM (Malme-3M): 61%
- growth at 1 µM (SK-MEL-2): 85%
- growth at 1 µM (SK-MEL-28): 73%
- growth at 1 µM (RXF 393 [7]): 55%
- growth at 1 µM (UO-31 [8]): 68%
- GI50 (HOP-62 [9]): 1.88 µM
- LC50 (concentration killing 50% of cells) (HOP-62 [9]): > 100 µM
- TGI (HOP-62 [9]): 5.17 µM

Structure (SMILES): COc1ccc(-c2nn3cc(-c4cccc(N)c4)nc3s2)cc1
- growth at 10 µM (OVCAR-4): 7%
- growth at 10 µM (CAKI-1): 2%
- GI50 (SNB-75): 1.07 µM
- TGI (SNB-75): 4.87 µM
- CC50 (SNB-75; read-out: LC50 (the source's name)): > 100 µM
- GI50 (M14): 5.48 µM
- LC50 (concentration killing 50% of cells) (M14): 90.1 µM
- TGI (M14): 24.5 µM
- GI50 (RXF 393 [1]): 1.38 µM
- LC50 (RXF 393 [1]): 20.9 µM
- TGI (RXF 393 [1]): 4.66 µM
- GI50 (UO-31 [2]): 1.46 µM
- LC50 (UO-31 [2]): 63.3 µM
- TGI (UO-31 [2]): 10.2 µM
- GI50 (MCF7): 2.2 µM
- LC50 (50% cell kill) (MCF7): > 100 µM
- TGI (MCF7): 20.3 µM
- growth at 0.1 µM (MOLT-4): 100%
- growth at 0.1 µM (SR): 102%
- growth at 0.1 µM (HOP-62 [3]): 98%
- growth at 100 µM (NCI-H322M): -3%
- growth at 100 µM (KM12): -48%
- growth at 100 µM (U-251 [4]): -17%
- growth at 0.1 µM (786-0): 105%
- growth at 0.1 µM [5]: 84%
- growth at 0.1 µM (MDA-MB-468): 80%
- growth at 0.01 µM (NCI-H522): 82%
- growth at 0.01 µM (HT-29): 100%
- growth at 0.01 µM (U-251 [6]): 106%
- growth at 0.01 µM (IGROV-1): 102%
- growth at 0.01 µM (A498): 87%
- growth at 0.01 µM (MDA-MB-231): 85%
- growth at 0.01 µM (T47D): 97%
- growth at 1 µM (SF-268): 88%
- growth at 1 µM (Malme-3M): 71%
- growth at 1 µM (SK-MEL-2): 79%
- growth at 1 µM (SK-MEL-28): 80%
- growth at 1 µM (RXF 393 [7]): 63%
- growth at 1 µM (UO-31 [8]): 60%
- GI50 (HOP-62 [9]): 3.12 µM
- LC50 (concentration killing 50% of cells) (HOP-62 [9]): 87.6 µM
- TGI (HOP-62 [9]): 16.6 µM
